Test results published in ChEMBL document CHEMBL2016470, “Quinolinyl- and phenantridinyl-acetamides as bradykinin B1 receptor antagonists” (Bioorg Med Chem Lett, 2012).
Active and inactive are the calls of the source. The rule behind the calls is not given here.

Experiments:
B1 bradykinin receptor [1] = target: T1, B1 bradykinin receptor (Homo sapiens, UniProt P46663); assay: Binding affinity to human bradykinin B1 receptor
T1 sequence (P46663 whole entry): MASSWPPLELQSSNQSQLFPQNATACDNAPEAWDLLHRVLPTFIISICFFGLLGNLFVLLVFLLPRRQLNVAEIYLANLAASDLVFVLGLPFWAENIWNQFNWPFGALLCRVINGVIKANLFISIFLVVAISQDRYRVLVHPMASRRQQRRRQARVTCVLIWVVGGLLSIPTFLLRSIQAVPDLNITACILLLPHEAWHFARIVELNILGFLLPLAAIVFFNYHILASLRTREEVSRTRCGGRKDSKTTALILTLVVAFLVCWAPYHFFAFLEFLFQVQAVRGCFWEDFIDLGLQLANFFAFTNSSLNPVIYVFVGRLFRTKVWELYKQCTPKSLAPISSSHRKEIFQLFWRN

Liver microsomes [2] = assay: Intrinsic clearance in rat liver microsomes assessed per gram of liver at 2.5 uM after 20 mins; type: ADME, Microsome
Liver microsomes [3] = assay: Intrinsic clearance in human liver microsomes assessed per gram of liver at 2.5 uM after 20 mins; type: ADME, Microsome
B1 bradykinin receptor [4] = target: T2, B1 bradykinin receptor (Rattus norvegicus, UniProt P97583); assay: Antagonist activity at rat bradykinin B1 receptor; type: functional
T2 sequence (P97583 whole entry): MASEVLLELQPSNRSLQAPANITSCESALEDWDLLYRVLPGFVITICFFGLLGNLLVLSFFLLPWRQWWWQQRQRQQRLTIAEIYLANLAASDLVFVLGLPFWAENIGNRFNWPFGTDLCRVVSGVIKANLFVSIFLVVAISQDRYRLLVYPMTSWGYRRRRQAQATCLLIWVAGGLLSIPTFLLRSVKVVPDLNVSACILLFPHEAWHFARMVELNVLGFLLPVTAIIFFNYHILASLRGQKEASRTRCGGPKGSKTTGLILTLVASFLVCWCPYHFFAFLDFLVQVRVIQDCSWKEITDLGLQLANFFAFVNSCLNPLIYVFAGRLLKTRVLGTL

Rattus norvegicus [5] = assay: Antiinflammatory activity in Wistar rat pain model assessed as inhibition of DABK-induced paw oedema at 10 mg/kg, po administered 30 mins before DABK challenge measured by plethysometric analysis; type: functional
How it was run: (§1)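 Male Wistar rats, 120–150 g, LPS-pretreated; oral dosing in 5% (v/v) Tween 80 in saline before DABK injection. Paw volume by plethysmometer at 0, 10, 20, 30 min post-DABK; maximum edema volume taken. Percent inhibition from treated group means versus simultaneous vehicle means; ANOVA with Dunnett's test versus vehicle.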

Rattus norvegicus [6] = assay: Antihyperalgesic activity in Sprague-Dawley rat assessed as decrease in CFA-induced joint pain at 1 to 3 mg/kg, po administered 3 days post CFA challenge; type: functional, organism-based
How it was run: (§2)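 Knee monoarthritis induced by intra-articular CFA (0.1 ml); joint pain read as hind-limb weight-bearing deficit on an incapacitance tester (difference between un-injected and injected limbs as % of total hind-limb weight). Rats with post-CFA baseline 20–60% enrolled and randomized to equalize baselines; oral dosing on Day 3 post-CFA in 5% Tween 80 in saline; readings pre-dose and 0.5, 1, 2, 3, 4 h post-dose; change from baseline at maximum effect.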

Rattus norvegicus [7] = assay: Antiinflammatory activity in Wistar rat pain model assessed as inhibition of DABK-induced paw oedema at 1 mg/kg, po administered 30 mins before DABK challenge measured by plethysometric analysis; type: functional; how it was run: as §1
Rattus norvegicus [8] = assay: Antiinflammatory activity in Wistar rat pain model assessed as inhibition of DABK-induced paw oedema at 3 mg/kg, po administered 30 mins before DABK challenge measured by plethysometric analysis; type: functional; how it was run: as §1
Rattus norvegicus [9] = assay: Antihyperalgesic activity in po dosed Sprague-Dawley rat assessed as decrease in CFA-induced joint pain administered 3 days post CFA challenge; type: functional, organism-based; how it was run: as §2
Rattus norvegicus [10] = assay: Antiinflammatory activity in Wistar rat pain model assessed as inhibition of DABK-induced paw oedema at 0.1 mg/kg, po administered 120 mins before DABK challenge measured by plethysometric analysis; type: functional; how it was run: as §1
Rattus norvegicus [11] = assay: Antiinflammatory activity in Wistar rat pain model assessed as inhibition of DABK-induced paw oedema at 0.03 mg/kg, po administered 120 mins before DABK challenge measured by plethysometric analysis; type: functional; how it was run: as §1
Rattus norvegicus [12] = assay: Antiinflammatory activity in Wistar rat pain model assessed as inhibition of DABK-induced paw oedema at 0.3 mg/kg, po administered 120 mins before DABK challenge measured by plethysometric analysis; type: functional; how it was run: as §1
Rattus norvegicus [13] = assay: Antiinflammatory activity in po dosed Wistar rat pain model assessed as inhibition of DABK-induced paw oedema administered 120 mins before DABK challenge measured by plethysometric analysis; type: functional, organism-based; how it was run: as §1
[14] = target: T3, B2 bradykinin receptor (Homo sapiens) (UniProt P30411); assay: Antagonist activity at human bradykinin B2 receptor at 1 uM; type: functional; parameters: scale not given: the % may be the effect or the level left
T3 sequence (whole entry): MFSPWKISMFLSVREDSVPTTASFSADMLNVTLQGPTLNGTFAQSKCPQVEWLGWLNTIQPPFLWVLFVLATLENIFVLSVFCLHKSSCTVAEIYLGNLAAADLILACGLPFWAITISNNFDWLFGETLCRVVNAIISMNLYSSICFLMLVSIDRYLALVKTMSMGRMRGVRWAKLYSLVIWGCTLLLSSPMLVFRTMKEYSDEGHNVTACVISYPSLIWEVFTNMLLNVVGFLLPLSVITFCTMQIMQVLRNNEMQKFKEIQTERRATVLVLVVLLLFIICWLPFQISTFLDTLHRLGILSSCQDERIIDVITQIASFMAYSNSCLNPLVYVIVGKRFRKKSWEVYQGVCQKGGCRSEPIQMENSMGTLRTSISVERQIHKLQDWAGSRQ

Rattus norvegicus [15] = assay: Antiinflammatory activity in Wistar rat pain model assessed as inhibition of DABK-induced paw oedema at 3 mg/kg, po administered 60 mins before DABK challenge; type: functional; settings: read-out: INH; how it was run: as §1
Rattus norvegicus [16] = assay: Antiinflammatory activity in Wistar rat pain model assessed as inhibition of DABK-induced paw oedema at 1 mg/kg, po administered 60 mins before DABK challenge; type: functional; how it was run: as §1
Rattus norvegicus [17] = assay: Antiinflammatory activity in Wistar rat pain model assessed as inhibition of DABK-induced paw oedema at 0.3 mg/kg, po administered 60 mins before DABK challenge; type: functional; how it was run: as §1

| SMILES | Ki (B1 bradykinin receptor [1]) [nM] | CLint (Liver microsomes [2]) [mL/min/g] | CLint (Liver microsomes [3]) [mL/min/g] | IC50 (B1 bradykinin receptor [4]) [nM] | other results |
| --- | --- | --- | --- | --- | --- |
| O=C(CC1CCc2ccccc2N1S(=O)(=O)c1ccc(Cl)c(Cl)c1)NCCN1CCN(c2ccncc2)CC1 (centres undefined) | 166 | 7.4 | 16.8 | – | – |
| Cc1cc(C)c(S(=O)(=O)N2c3ccccc3-c3ccccc3C2CC(=O)NCCc2ccc(C3=NCCN3)cc2)cc1C (centres undefined) | 2.9 | 2.7 | 16.4 | 21 | – |
| COc1ccc2cc(S(=O)(=O)N[C@H](CC(=O)N[C@H](Cc3ccc(CN4[C@H](C)CCC[C@@H]4C)cc3)C(=O)N(C)C(C)C)c3ccc4c(c3)OCO4)ccc2c1 | – | – | – | – | inhibition in vivo at 10 mg/kg (Rattus norvegicus [5]): 30%; Activity (Rattus norvegicus [6]): Active; inhibition in vivo at 1 mg/kg (Rattus norvegicus [7]): 6%; inhibition in vivo at 3 mg/kg (Rattus norvegicus [8]): 16% |
| COc1ccc(S(=O)(=O)N2c3ccccc3-c3ccccc3C2CC(=O)NCCc2ccc(C3=NCCN3)cc2)cc1 (centres undefined) | 15.5 | 4.8 | 14.5 | 81 | – |
| O=C(CC1CCc2ccccc2N1S(=O)(=O)c1ccc(Cl)c(Cl)c1)NCCc1ccc(C2=NCCN2)cc1 (centres undefined) | 6.3 | 2.6 | 7.1 | – | – |
| COc1cccc2c1-c1ccccc1N(S(=O)(=O)c1ccc(Cl)c(Cl)c1)C2CC(=O)NCCc1ccc(C2=NCCN2)cc1 (centres undefined) | 1.7 | 2.6 | 1 | 21 | – |
| O=C(CC1CCc2ccccc2N1S(=O)(=O)c1ccc(Cl)c(Cl)c1)Nc1ccc(N2CCC(N3CCCCC3)CC2)cc1 (centres undefined) | 628 | – | – | – | – |
| O=C(CC1c2ccccc2-c2ccccc2N1S(=O)(=O)c1ccc(Cl)c(Cl)c1)NCCc1ccc(C2=NCCN2)cc1 (centres undefined) | 3.1 | 2.5 | 9.8 | 28 | – |
| O=C(CC1c2ccccc2CCN1S(=O)(=O)c1ccc(Cl)c(Cl)c1)Nc1ccc(N2CCC(N3CCCCC3)CC2)cc1 (centres undefined) | 138 | – | – | – | – |
| O=C(CC1c2ccccc2CCN1S(=O)(=O)c1ccc(Cl)c(Cl)c1)NCCc1ccc(C2=NCCN2)cc1 (centres undefined) | 2.2 | 1.9 | 4.2 | – | – |
| O=C(CC1Cc2ccccc2CN1S(=O)(=O)c1ccc(Cl)c(Cl)c1)NCCc1ccc(C2=NCCN2)cc1 (centres undefined) | 481 | – | – | – | – |
| O=C(CC1c2ccccc2CCN1S(=O)(=O)c1ccc(Cl)c(Cl)c1)N[C@H]1CC[C@H](CCC2=NCCN2)CC1 (some centres undefined) | 1 | 1.1 | 12.5 | – | – |
| O=C(CC1c2cc(F)ccc2-c2ccccc2N1S(=O)(=O)c1ccc(Cl)c(Cl)c1)NCCc1ccc(C2=NCCN2)cc1 (centres undefined) | 1.2 | 1.6 | 5.5 | 45 | – |
| Cc1ccc(S(=O)(=O)N2c3ccccc3-c3ccccc3C2CC(=O)NCCc2ccc(C3=NCCN3)cc2)cc1 (centres undefined) | 4.7 | 1.5 | 12.9 | 52 | – |
| O=C(CC1C(=O)Nc2ccccc2N1S(=O)(=O)c1ccc(Cl)c(Cl)c1)Nc1ccccc1 (centres undefined) | 1400 | – | – | – | – |
| O=C(CC1CCc2ccccc2N1S(=O)(=O)c1ccc(Cl)c(Cl)c1)N[C@H]1CC[C@H](CCC2=NCCN2)CC1 (some centres undefined) | 4.3 | 0.6 | 9 | – | – |
| COc1cccc2c1-c1ccccc1N(S(=O)(=O)c1ccc(Cl)c(Cl)c1)C2CC(=O)N[C@H]1CC[C@H](CCN2CCCC2)CC1 (some centres undefined) | 8.9 | 1.8 | 1.1 | 43 | Activity (Rattus norvegicus [9]): Dose-dependent effect; inhibition in vivo at 0.1 mg/kg (Rattus norvegicus [10]): 27%; inhibition in vivo at 0.03 mg/kg (Rattus norvegicus [11]): 19%; inhibition in vivo at 0.3 mg/kg (Rattus norvegicus [12]): 54%; inhibition (Rattus norvegicus [13]): Dose-dependent effect; Activity [14]: 5.8% |
| O=C(CC1c2cc(F)cc(F)c2-c2ccccc2N1S(=O)(=O)c1ccc(Cl)c(Cl)c1)NCCc1ccc(C2=NCCN2)cc1 (centres undefined) | 9.1 | 3.9 | 8 | 42 | – |
| O=C(CC1COc2ccccc2N1S(=O)(=O)c1ccc(Cl)c(Cl)c1)NCCc1ccc(C2=NCCN2)cc1 (centres undefined) | 480 | – | – | – | – |
| O=C(CC1c2ccccc2CCN1S(=O)(=O)c1ccc(Cl)c(Cl)c1)N1CCC(Cc2ccc(C3=NCCN3)cc2)CC1 (centres undefined) | 3.8 | 2.4 | 13.1 | – | – |
| O=C(O)Cc1ccccc1Nc1c(Cl)cccc1Cl [DICLOFENAC] | – | – | – | – | inhibition in vivo at 3 mg/kg (Rattus norvegicus [15]): 35%; inhibition in vivo at 1 mg/kg (Rattus norvegicus [16]): 24%; Activity (Rattus norvegicus [6]): Active; inhibition in vivo at 0.3 mg/kg (Rattus norvegicus [17]): 23% |
